Measurements: ChEMBL document CHEMBL1828575, “Design, synthesis and antiproliferative activities of biarylolefins based on polyhydroxylated and carbohydrate scaffolds” (Eur J Med Chem, 2011)

Tests used:
Type in all cases: functional
K562 = assay: Cytotoxicity against human K562 cells assessed as cellular growth at 10 uM after 48 hrs by SRB assay
Method in brief: (§1)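 NCI60 single-dose screen of cells in RPMI 1640 with 5% FBS and 2 mM L-glutamine, preincubated 24 h at 37 °C, 5% CO₂. Cells were then exposed 48 h to compound added from DMSO stock. TCA-fixed, stained with 0.4% SRB in 1% acetic acid, dye solubilised in 10 mM Tris base and read at 515 nm. Growth is given as percent of untreated control.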

PC-3 = assay: Cytotoxicity against human PC3 cells assessed as cellular growth at 10 uM after 48 hrs by SRB assay
Method in brief: (§2)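 NCI-60 panel lines grown in RPMI 1640 with 5% FBS and 2 mM L-glutamine. Plated at 5000–40,000 cells/well and preincubated 24 h at 37 °C, 5% CO₂, with time-zero plates fixed in TCA. Compounds, dissolved in DMSO and diluted in medium, were applied for 48 h. Cells were TCA-fixed (10% final for adherent, 16% for suspension) and stained with 0.4% SRB in 1% acetic acid. Dye was solubilised in 10 mM Tris base and read at 515 nm; growth was expressed as a percentage of untreated control.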

SW-620 = assay: Antitumor activity against human SW620 cells after 48 hrs by SRB assay; details: SW-620, 48 h
Method in brief: (§3)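 NCI60 panel cells grown in RPMI 1640 with 5% FBS and 2 mM L-glutamine, plated at 5000–40,000 cells/well and preincubated 24 h at 37 °C, 5% CO₂. Compound was added from DMSO at five concentrations, 10-fold or 1/2 log dilutions, then incubated 48 h.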

OVCAR-8 = assay: Cytotoxicity against human OVCAR8 cells assessed as cellular growth at 10 uM after 48 hrs by SRB assay; method in brief: as §2
TK-10 = assay: Cytotoxicity against human TK10 cells assessed as cellular growth at 10 uM after 48 hrs by SRB assay; method in brief: as §2
NCI-H522 = assay: Cytotoxicity against human NCI-H522 cells assessed as cellular growth at 10 uM after 48 hrs by SRB assay; method in brief: as §2
RPMI-8226 = assay: Cytotoxicity against human RPMI8226 cells assessed as cellular growth at 10 uM after 48 hrs by SRB assay; method in brief: as §2
A549 = assay: Antitumor activity against human A549 cells after 48 hrs by SRB assay; details: A549, 48 h
Method in brief: (§4)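 NCI60 panel in RPMI 1640 with 5% FBS and 2 mM L-glutamine. Cells were plated at 5000–40,000/well by doubling time, held 24 h, then time-zero plates were TCA-fixed. Five concentrations (10-fold or half-log dilutions of DMSO stocks) were applied for 48 h at 37 °C, 5% CO2. Cells were fixed with cold TCA (10% final adherent, 16% suspension) and stained with 0.4% SRB. Bound dye was dissolved in 10 mM Tris and read at 515 nm. GI50, TGI and LC50 were calculated per line.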

UACC-257 = assay: Antitumor activity against human UACC257 cells after 48 hrs by SRB assay; details: UACC-257, 48 h; method in brief: as §3
OVCAR-4 = assay: Cytotoxicity against human OVCAR4 cells assessed as cellular growth at 10 uM after 48 hrs by SRB assay; method in brief: as §2
BT-549 = assay: Cytotoxicity against human BT549 cells assessed as cellular growth at 10 uM after 48 hrs by SRB assay; method in brief: as §1
NCI-H226 = assay: Cytotoxicity against human NCI-H226 cells assessed as cellular growth at 10 uM after 48 hrs by SRB assay; method in brief: as §2
SN12C = assay: Cytotoxicity against human SN12C cells assessed as cellular growth at 10 uM after 48 hrs by SRB assay; method in brief: as §2
OVCAR-5 = assay: Cytotoxicity against human OVCAR5 cells assessed as cellular growth at 10 uM after 48 hrs by SRB assay; method in brief: as §2
EKVX = assay: Cytotoxicity against human EKVX cells assessed as cellular growth at 10 uM after 48 hrs by SRB assay; method in brief: as §1
SF-539 = assay: Cytotoxicity against human SF539 cells assessed as cellular growth at 10 uM after 48 hrs by SRB assay; method in brief: as §2
[1] = Cytotoxicity against human NCI60 cells assessed as cellular growth at 10 uM after 48 hrs by SRB assay relative to untreated control; method in brief: as §2
MDA-MB-231 = assay: Antitumor activity against human MDA-MB-231 cells after 48 hrs by SRB assay; details: MDA-MB-231, 48 h; for CC50: read-out: LC50 (the source's name); method in brief: as §4
NCI-H322M = assay: Cytotoxicity against human NCI-H322M cells assessed as cellular growth at 10 uM after 48 hrs by SRB assay; method in brief: as §2
IGROV-1 = assay: Antitumor activity against human IGROV1 cells after 48 hrs by SRB assay; details: IGROV-1, 48 h; method in brief: as §4
SK-MEL-2 = assay: Antitumor activity against human SK-MEL-2 cells after 48 hrs by SRB assay; details: SK-MEL-2, 48 h; for CC50: read-out: LC50 (the source's name); method in brief: as §3
DU-145 = assay: Antitumor activity against human DU145 cells after 48 hrs by SRB assay; details: DU-145, 48 h; method in brief: as §4
RXF 393 = assay: Antitumor activity against human RXF393 cells after 48 hrs by SRB assay; details: RXF 393, 48 h; for CC50: read-out: LC50 (the source's name); method in brief: as §4
SNB-19 = assay: Antitumor activity against human SNB19 cells after 48 hrs by SRB assay; details: SNB-19, 48 h; for CC50: read-out: LC50 (the source's name); method in brief: as §3
ACHN = assay: Antitumor activity against human ACHN cells after 48 hrs by SRB assay; method in brief: as §4
UACC-62 = assay: Cytotoxicity against human UACC62 cells assessed as cellular growth at 10 uM after 48 hrs by SRB assay; method in brief: as §2
[2] = read-out: LC50 (the source's name)
[3] = read-out: pLC50 (the source's name) (converted)

COc1ccc(/C(=C2/O[C@@H]([C@H]3COC(C)(C)O3)[C@H]3OC(C)(C)O[C@@H]23)c2cc(OC)c(OC)c(OC)c2)cc1O
Activity (K562): 24.28% | Activity (PC-3): 30.63% | GI50 (SW-620; read-out: GI50): 4.05 µM | CC50 (SW-620; [2]): > 100 µM | TGI (SW-620; read-out: TGI): > 100 µM | GI50 (SW-620; read-out: pGI50 (converted)): 4.07 µM | CC50 (SW-620; [3]): > 100 µM | TGI (SW-620; read-out: pTGI): > 100 µM | Activity (OVCAR-8): 68.27% | Activity (TK-10): 109.18% | Activity (NCI-H522): 43.38% | Activity (RPMI-8226): 63.56% | GI50 (A549; read-out: GI50): 2.32 µM | CC50 (A549; [2]): > 100 µM | TGI (A549; read-out: TGI): > 100 µM | GI50 (A549; read-out: pGI50 (converted)): 23.4 µM | CC50 (A549; [3]): > 100 µM | TGI (A549; read-out: pTGI (converted)): > 100 µM | GI50 (UACC-257; read-out: GI50): > 1 µM | CC50 (UACC-257; [2]): > 100 µM | TGI (UACC-257; read-out: TGI): > 100 µM | GI50 (UACC-257; read-out: pGI50 (converted)): 100 µM | CC50 (UACC-257; [3]): > 100 µM | TGI (UACC-257; read-out: pTGI (converted)): > 100 µM | Activity (OVCAR-4): 99.15% | Activity (BT-549): 57.66% | Activity (NCI-H226): 107.94% | Activity (SN12C): 57.72% | Activity (OVCAR-5): 95.38% | Activity (EKVX): 90.16% | Activity (SF-539): 9.85% | Activity [1]: 57% | GI50 (MDA-MB-231): 4.58 µM | TGI (MDA-MB-231): 30.7 µM | CC50 (MDA-MB-231): > 100 µM | Activity (NCI-H322M): 34.81% | GI50 (IGROV-1; read-out: GI50): 3.32 µM | CC50 (IGROV-1; [2]): > 100 µM | TGI (IGROV-1; read-out: TGI): > 100 µM | GI50 (IGROV-1; read-out: pGI50 (converted)): 33.1 µM | CC50 (IGROV-1; [3]): > 100 µM | TGI (IGROV-1; read-out: pTGI): > 100 µM | GI50 (SK-MEL-2): 57.9 µM | TGI (SK-MEL-2): > 100 µM | CC50 (SK-MEL-2): > 100 µM | GI50 (DU-145; read-out: GI50): 3.29 µM | CC50 (DU-145; [2]): > 100 µM | TGI (DU-145; read-out: TGI): 13.8 µM | GI50 (DU-145; read-out: pGI50 (converted)): 3.31 µM | CC50 (DU-145; [3]): > 100 µM | TGI (DU-145; read-out: pTGI (converted)): 13.2 µM | GI50 (RXF 393): 2120 nM | TGI (RXF 393): 5.89 µM | CC50 (RXF 393): 29.8 µM | GI50 (SNB-19): 4.28 µM | TGI (SNB-19): > 100 µM | CC50 (SNB-19): > 100 µM | GI50 (ACHN; read-out: GI50): 9.31 µM | CC50 (ACHN; [2]): > 100 µM | TGI (ACHN; read-out: TGI): > 100 µM | GI50 (ACHN; read-out: pGI50 (converted)): 9.33 µM | CC50 (ACHN; [3]): > 100 µM | TGI (ACHN; read-out: pTGI): > 100 µM | Activity (UACC-62): 93.16%

COc1ccc(/C(=C2\O[C@@H]([C@H]3COC(C)(C)O3)[C@H]3OC(C)(C)O[C@@H]23)c2cc(OC)c(OC)c(OC)c2)cc1O
Activity (K562): 10.18% | Activity (PC-3): 29.4% | GI50 (SW-620; read-out: GI50): 7.28 µM | CC50 (SW-620; [2]): > 100 µM | TGI (SW-620; read-out: TGI): > 100 µM | GI50 (SW-620; read-out: pGI50 (converted)): 7.24 µM | CC50 (SW-620; [3]): > 100 µM | TGI (SW-620; read-out: pTGI): > 100 µM | Activity (OVCAR-8): 96.09% | Activity (TK-10): 116.76% | Activity (NCI-H522): 51.79% | Activity (RPMI-8226): 36.38% | GI50 (A549; read-out: GI50): 22.7 µM | CC50 (A549; [2]): > 100 µM | TGI (A549; read-out: TGI): > 100 µM | GI50 (A549; read-out: pGI50 (converted)): 22.9 µM | CC50 (A549; [3]): > 100 µM | TGI (A549; read-out: pTGI (converted)): > 100 µM | GI50 (UACC-257; read-out: GI50): 39.4 µM | CC50 (UACC-257; [2]): > 100 µM | TGI (UACC-257; read-out: TGI): > 100 µM | GI50 (UACC-257; read-out: pGI50 (converted)): 39.8 µM | CC50 (UACC-257; [3]): > 100 µM | TGI (UACC-257; read-out: pTGI (converted)): > 100 µM | Activity (OVCAR-4): 105.57% | Activity (BT-549): 67.52% | Activity (NCI-H226): 112.98% | Activity (SN12C): 84.5% | Activity (OVCAR-5): 92.89% | Activity (EKVX): 100.52% | Activity (SF-539): 21.53% | Activity [1]: 66% | GI50 (MDA-MB-231): 6.28 µM | TGI (MDA-MB-231): 69.7 µM | CC50 (MDA-MB-231): > 100 µM | Activity (NCI-H322M): 91.51% | GI50 (IGROV-1; read-out: GI50): 45.1 µM | CC50 (IGROV-1; [2]): > 100 µM | TGI (IGROV-1; read-out: TGI): > 100 µM | GI50 (IGROV-1; read-out: pGI50 (converted)): 44.7 µM | CC50 (IGROV-1; [3]): > 100 µM | TGI (IGROV-1; read-out: pTGI): > 100 µM | GI50 (SK-MEL-2): 1.53 µM | TGI (SK-MEL-2): 4.12 µM | CC50 (SK-MEL-2): 24.1 µM | GI50 (DU-145; read-out: GI50): 3.93 µM | CC50 (DU-145; [2]): > 100 µM | TGI (DU-145; read-out: TGI): > 100 µM | GI50 (DU-145; read-out: pGI50 (converted)): 3.89 µM | CC50 (DU-145; [3]): > 100 µM | TGI (DU-145; read-out: pTGI (converted)): > 100 µM | GI50 (RXF 393): 2540 nM | TGI (RXF 393): 5.99 µM | CC50 (RXF 393): 32.6 µM | GI50 (SNB-19): 2.49 µM | TGI (SNB-19): 6.08 µM | CC50 (SNB-19): > 100 µM | GI50 (ACHN; read-out: GI50): 15.4 µM | CC50 (ACHN; [2]): > 100 µM | TGI (ACHN; read-out: TGI): > 100 µM | GI50 (ACHN; read-out: pGI50 (converted)): 15.5 µM | CC50 (ACHN; [3]): > 100 µM | TGI (ACHN; read-out: pTGI): > 100 µM | Activity (UACC-62): 82.85%
